From publication PMC6188675 (Journal of medicinal chemistry, 2013)

Experiments:
[1] = test system: Flag-6x-histidine construct; assay: Quench counter-screen; details: compounds tested at 10 µM
Summary of the method: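 Run as the integrase–LEDGF/p75 AlphaScreen, with one Flag-6xhistidine construct replacing both proteins. Compound incubations were 30 min then 60 min at 4 °C. Ni-chelate donor and anti-FLAG acceptor beads were added at 20 µg/mL each for 1 h at 30 °C, kept from light. Acceptor-bead emission gave percent inhibition.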

[2] = molecular target: IN 3'-processing catalysis (Human immunodeficiency virus type 1 group M subtype B, UniProt P12497); assay: IN enzymatic assay, 3'-processing; type: biochemical, HIV-1
[3] = molecular target: IN strand transfer catalysis (Human immunodeficiency virus type 1 group M subtype B, UniProt P12497); assay: IN enzymatic assay, strand transfer; type: biochemical, HIV-1
[4] = test system: LNCaP cells; assay: MTT cytotoxicity assay in LNCaP cells; type: cell-based
[5] = test system: HIV-1; assay: Antiviral MTT/MT-4 assay; type: cell-based; details: MT-4 cells, 13 µM

Row | Compound | Quench % Inhib. [1] | IC50 [2] | IC50 [3] | cytotoxicity in MTT LNCaP assay (in words) [4] | antiviral activity at maximum testable concentration [5]
1 | CCC(=O)NC(c1ccc(OC)c(OC)c1)c1cc(Cl)c2cccnc2c1O (stereo not shown) [Q1–9] | <50% | – | – | – | –
2 | Cc1cccnc1NCc1ccc(O)c2ncccc12 [Q2–9] | <50% | > 20 µM | > 20 µM | – | –
3 | Cc1ccc(NCc2ccc(O)c3ncccc23)cc1 [Q2–8, 5-((p-tolylamino)methyl)quinolin-8-ol] | <50% | – | – | – | –
4 | O=C(CC(Sc1cccc2cccnc12)c1ccc(F)cc1)c1cccs1 (stereo not shown) [Q5-2] | <50% | > 20 µM | > 20 µM | – | –
5 | CN1CCN(Cc2ccc(O)c3ncccc23)CC1 [Q3-2] | <50% | – | – | negligible inhibition of cell growth | –
6 | CCOC(=O)C1CCCN(Cc2ccc(O)c3ncccc23)C1 (stereo not shown) [Q3–6] | <50% | – | – | – | –
7 | Cc1ccccc1NCc1ccc(O)c2ncccc12 [Q2-1] | <50% | – | – | – | –
8 | Oc1ccc(CNc2cccc(C(F)(F)F)c2)c2cccnc12 [Q2–5] | <50% | > 20 µM | > 20 µM | – | –
9 | Oc1ccc(Cc2ccc(O)c3ncccc23)c2cccnc12 [Q2-2] | <50% | – | – | notable cytotoxicity | –
10 | CCOc1ccc(NCc2ccc(O)c3ncccc23)cc1 [Q2–12] | <50% | – | – | – | –
11 | CCCC(=O)NC(c1ccc(OC)cc1)c1ccc2cccnc2c1O (stereo not shown) [Q1–11] | <50% | – | – | – | –
12 | CC(=O)NC(c1ccc(N(C)C)cc1)c1cc(Cl)c2cccnc2c1O (stereo not shown) [Q1–10] | <50% | – | – | – | –
13 | Oc1ccc(Cl)c2cccnc12 [QA, 5-chloroquinolin-8-ol] | <50% | > 20 µM | > 20 µM | – | –
14 | CCOC(=O)C1CCN(Cc2ccc(O)c3ncccc23)CC1 [Q3–8] | <50% | > 20 µM | > 20 µM | – | –
15 | CCC(=O)NC(c1cccs1)c1cc([N+](=O)[O-])c2cccnc2c1O (stereo not shown) [Q1–6] | <50% | > 20 µM | > 20 µM | – | –
16 | Oc1ccc(CNc2ccccc2Cl)c2cccnc12 [Q2–14] | <50% | – | – | – | –
17 | CCC(=O)NC(c1ccc(OC)cc1)c1cc([N+](=O)[O-])c2cccnc2c1O (stereo not shown) [Q1–4] | <50% | > 20 µM | > 20 µM | – | –
18 | Oc1ccc(CN2CCN(Cc3ccccc3)CC2)c2cccnc12 [Q3–9] | <50% | > 20 µM | > 20 µM | – | –
19 | O=C(CC(Sc1cccc2cccnc12)c1ccc(OC(F)F)cc1)c1ccco1 (stereo not shown) [Q5-1] | <50% | > 20 µM | > 20 µM | – | –

Row | Compound | Quench % Inhib. [1] | IC50 [2] | IC50 [3] | cytotoxicity in MTT LNCaP assay (in words) [4] | antiviral activity at maximum testable concentration [5]
20 | Cc1cccc(NCc2ccc(O)c3ncccc23)n1 [Q2–4] | <50% | > 20 µM | > 20 µM | – | –
21 | CC(=O)NC(c1ccccc1)c1cc(Cl)c2cccnc2c1O (stereo not shown) [Q1–5] | <50% | > 20 µM | > 20 µM | – | –
22 | Oc1c(Cl)cc(Cl)c2cccnc12 [QB, 5,7-dichloroquinolin-8-ol] | <50% | > 20 µM | > 20 µM | – | –
23 | Cc1ccc(S(=O)(=O)NC(=O)Oc2cccc3cccnc23)cc1 [Q4-1] | <50% | > 20 µM | > 20 µM | low cytotoxicity | –
24 | Oc1ccc(CN2CCN(c3ccccc3)CC2)c2cccnc12 [Q3–7] | <50% | – | – | notable cell-growth inhibition | –
25 | Cc1cccc(NCc2ccc(O)c3ncccc23)c1 [Q2–11] | <50% | > 20 µM | > 20 µM | – | –
26 | Oc1ccc(CNc2ccccc2F)c2cccnc12 [Q2–10] | <50% | > 20 µM | > 20 µM | – | –
27 | Cc1cccc(NCc2ccc(O)c3ncccc23)c1C [Q2–6] | <50% | > 20 µM | > 20 µM | – | no antiviral activity could be detected
28 | Oc1ccc(CN2CCCCC2)c2cccnc12 [Q3-1] | <50% | – | – | negligible inhibition of cell growth | –
29 | COc1cccc(C(NC(C)=O)c2ccc3cccnc3c2O)c1 (stereo not shown) [Q1–3] | <50% | > 20 µM | > 20 µM | – | –
30 | CCC(=O)NC(c1ccccc1OC)c1ccc2cccnc2c1O (stereo not shown) [Q1–2] | <50% | > 20 µM | > 20 µM | notable cytotoxicity | –
31 | Oc1ccc(CNc2ccc(C(F)(F)F)cc2)c2cccnc12 [Q2–3] | <50% | > 20 µM | > 20 µM | – | –
32 | CCC(=O)NC(c1ccco1)c1cc(Cl)c2cccnc2c1O (stereo not shown) [Q1–8] | <50% | – | – | – | –
33 | Oc1ccccc1C(Nc1nccs1)c1ccc2cccnc2c1O (stereo not shown) [Q1–12] | <50% | – | – | – | –
34 | CCCC(=O)NC(c1ccccc1)c1ccc2cccnc2c1O (stereo not shown) [Q1-1] | <50% | > 20 µM | > 20 µM | notable cytotoxicity | –
35 | COc1cccc(NCc2ccc(O)c3ncccc23)c1 [Q2–7] | <50% | > 20 µM | > 20 µM | notable cytotoxicity | –
36 | COc1ccc(C(NC(C)=O)c2cc([N+](=O)[O-])c3cccnc3c2O)cc1OC (stereo not shown) [Q1–7] | <50% | – | – | – | –
37 | CCOCc1ccc(O)c2ncccc12 [QC, 5-(ethoxymethyl)quinolin-8-ol] | <50% | > 20 µM | > 20 µM | – | –
38 | Cc1ccc(NCc2ccc(O)c3ncccc23)cc1C [Q2–13, 5-(((3,4-dimethylphenyl)amino)methyl)quinolin-8-ol] | <50% | – | – | – | –
